Published values collected from several papers.
TEK: Angiopoietin-1 receptor (TEK, Homo sapiens, UniProt Q02763)
ST14: Suppressor of tumorigenicity 14 protein (ST14, Homo sapiens, UniProt Q9Y5Y6)
CDK2 with cyclin A2: Cyclin-dependent kinase 2, with cyclin A2 (CDK2, Homo sapiens, UniProt P24941)

SMILES	target	test	setting	quantity	value
C=CC(=O)N1CCC(COCC(=O)N2CCN(c3nc(-c4cnc(N)nc4C(F)F)nc(N4CCOC[C@@H]4C)n3)CC2)CC1	TEK	binding, competition with immobilised ligand	1 µM	remaining binding	100%
N=C(N)NCCC[C@H](NC(=O)[C@H](Cc1ccc2ccccc2c1)NC(=O)[C@H](Cc1cscn1)NC(=O)CCc1ccccc1)C(=O)c1nc2ccccc2s1	ST14	enzyme activity, inhibitor	0.1 µM	remaining activity	8%
Cc1cc([C@@H](C)Nc2ccccc2C(=O)O)c2nc(N3CCC(F)(F)CC3)c(C#N)c(=O)n2c1	Mitogen-activated protein kinase 10 (MAPK10, Homo sapiens, UniProt P53779)	binding, competition with immobilised ligand	10 µM	remaining binding	100%
CC(=O)Nc1c(N)nc(SCC(=O)N/N=C/c2ccc([N+](=O)[O-])cc2)[nH]c1=O	CDK2 with cyclin A2	enzyme activity, inhibitor	1 µM	inhibition	67.2%
CNc1ncc2c(/C=C/C(=O)N3CCC(OC)CC3)nn(Cc3cccc(C(F)(F)F)c3)c2n1	TEK	enzyme activity, inhibitor, radiometric	1 µM	remaining activity	98%
CC(C)(C)c1ccc(C[C@H](NC(=O)[C@H](Cc2cscn2)NC(=O)CCc2ccccc2)C(=O)N[C@@H](CCCNC(=N)N)C(=O)c2nc3ccccc3s2)cc1	ST14	enzyme activity, inhibitor	0.1 µM	remaining activity	80%
CC(=O)Nc1c(N)nc(SCC(=O)NN)[nH]c1=O	CDK2 with cyclin A2	enzyme activity, inhibitor	5 nM	inhibition	14.6%
N=C(N)NCCC[C@H](NC(=O)[C@@H](NC(=O)[C@H](Cc1cscn1)NC(=O)CCc1ccccc1)C1CCCCC1)C(=O)c1nc2ccccc2s1	ST14	enzyme activity, inhibitor	0.1 µM	remaining activity	32%
COc1cc(-c2cncc3c2CN(C)Cc2cc(N4CCNCC4)ccc2-3)cc(OC)c1OC	Angiopoietin-1 receptor (TEK, Homo sapiens, UniProt Q02763, Y897S)	enzyme activity, inhibitor	1 µM	remaining activity	102%
CNC(=O)c1cc(Oc2ccc(NC(=O)Nc3ccc(Cl)c(C(F)(F)F)c3)cc2)ccn1	CDK2 with cyclin A2	enzyme activity, inhibitor	5 nM	inhibition	27.6%
